One block for each compound: values may come before it. Active and inactive are the calls of the source. The calls are words filed in the database; no cut-off is given here.
Tests used:
Rattus norvegicus [1] = organism: Rattus norvegicus; assay: Antisecretory activity in rat pylorus ligation-induced ulcer model determined by ratio of total acidity inhibition in drug treated to untreated control; type: functional
How it was run: (§1)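 Sprague Dawley rats (130-150 g) fasted 24 h with water ad libitum; pylorus ligated through a midline incision under ether anesthesia. Dosing oral, 1 h before ligation. Gastric juice free and total acidity titrated against 0.01 N NaOH, with Topfer's reagent and phenolphthalein as indicators. Values expressed as ratio of percent inhibition, treated vs control group.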

Rattus norvegicus [2] = organism: Rattus norvegicus; assay: Inhibition of gastric H+/K(+)-ATPase activity in Sprague-Dawley rat microsomal vesicles at 10 umol; type: microsomes; conditions: Stomach, Microsome
How it was run: (§2)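 Rat gastric microsomes were prepared by density gradient and differential centrifugation. The medium held 40 mM Tris-HCl pH 7.4, 2 mM MgCl2, 10 mM KCl (water for blank) and […] vesicular protein. Compound was preincubated 30 min at 37 °C. Tris-ATP at 0.3, 1.0 or 3 mM was then added for 20 min and stopped with chilled 10% TCA. Released Pi was read at 530 nm; % inhibition vs control.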

Rattus norvegicus [3] = organism: Rattus norvegicus; assay: Antisecretory activity in rat pylorus ligation-induced ulcer model determined by ratio of free acidity inhibition in drug treated to untreated control; type: functional; how it was run: as §1
Rattus norvegicus [4] = organism: Rattus norvegicus; assay: Inhibition of gastric H+/K(+)-ATPase activity in Sprague-Dawley rat microsomal vesicles at 3 uM in presence of 3.0 mM of ATP; type: microsomes; conditions: Stomach, Microsome; how it was run: as §2
Rattus norvegicus [5] = organism: Rattus norvegicus; assay: Inhibition of p-NPPase in Sprague-Dawley rat microsomal vesicles at 30 uM in presence of 1.0 mM of p-NPP; type: microsomes; conditions: Microsome
How it was run: (§3)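 Rat gastric microsomes were assayed in 10 mM PIPES/Tris pH 7.0 with 5 mM KCl. Compound was preincubated 30 min at 37 °C. p-NPP at 1.0, 3.0 or 5.0 mM was added and incubated 20 min at 37 °C, then stopped with 0.5 N NaOH. p-Nitrophenol release was read at 410 nm; % inhibition vs control.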

Rattus norvegicus [6] = organism: Rattus norvegicus; assay: Inhibition of gastric H+/K(+)-ATPase activity in Sprague-Dawley rat microsomal vesicles at 30 uM in presence of 1.0 mM of ATP; type: microsomes; conditions: Stomach, Microsome; how it was run: as §2
Rattus norvegicus [7] = organism: Rattus norvegicus; assay: Inhibition of p-NPPase in Sprague-Dawley rat microsomal vesicles at 30 uM in presence of 5.0 mM of p-NPP; type: microsomes; conditions: Microsome; how it was run: as §3
Rattus norvegicus [8] = organism: Rattus norvegicus; assay: Inhibition of p-NPPase in Sprague-Dawley rat microsomal vesicles at 10 uM in presence of 5.0 mM of p-NPP; type: microsomes; conditions: Microsome; how it was run: as §3
Rattus norvegicus [9] = organism: Rattus norvegicus; assay: Inhibition of p-NPPase in Sprague-Dawley rat microsomal vesicles at 3 uM in presence of 1.0 mM of p-NPP; type: microsomes; conditions: Microsome; how it was run: as §3
Rattus norvegicus [10] = organism: Rattus norvegicus; assay: Inhibition of gastric proton pump activity of gastric H(+)/K(+) ATPase in Sprague-Dawley rat microsomal vesicles after washing at 10 uM; type: microsomes; conditions: Stomach, Microsome
Rattus norvegicus [11] = assay: Antisecretory activity in rat pylorus ligation-induced ulcer model assessed as inhibition of free acidity of gastric juice at 10 mg/kg; type: functional, organism-based; set-up: dose 10 mg/kg; how it was run: as §1
Rattus norvegicus [12] = organism: Rattus norvegicus; assay: Inhibition of gastric H+/K(+)-ATPase activity in Sprague-Dawley rat microsomal vesicles at 10 uM in presence of 0.3 mM of ATP; type: microsomes; conditions: Stomach, Microsome; how it was run: as §2
Rattus norvegicus [13] = organism: Rattus norvegicus; assay: Inhibition of gastric proton pump activity of gastric H(+)/K(+) ATPase in Sprague-Dawley rat microsomal vesicles before washing at 10 uM; type: microsomes; conditions: Stomach, Microsome
Rattus norvegicus [14] = organism: Rattus norvegicus; assay: Inhibition of gastric H+/K(+)-ATPase activity in Sprague-Dawley rat microsomal vesicles at 10 uM in presence of 3.0 mM of ATP; type: microsomes; conditions: Stomach, Microsome; how it was run: as §2
Rattus norvegicus [15] = organism: Rattus norvegicus; assay: Inhibition of gastric H+/K(+)-ATPase activity in Sprague-Dawley rat microsomal vesicles at 10 uM in presence of 1.0 mM of ATP; type: microsomes; conditions: Stomach, Microsome; how it was run: as §2
Rattus norvegicus [16] = organism: Rattus norvegicus; assay: Inhibition of gastric H+/K(+)-ATPase activity in Sprague-Dawley rat microsomal vesicles at 30 uM in presence of 3.0 mM of ATP; type: microsomes; conditions: Stomach, Microsome; how it was run: as §2
Rattus norvegicus [17] = organism: Rattus norvegicus; assay: Inhibition of p-NPPase in Sprague-Dawley rat microsomal vesicles at 3 uM in presence of 3.0 mM of p-NPP; type: microsomes; conditions: Microsome; how it was run: as §3
Rattus norvegicus [18] = organism: Rattus norvegicus; assay: Inhibition of p-NPPase in Sprague-Dawley rat microsomal vesicles at 10 uM in presence of 3.0 mM of p-NPP; type: microsomes; conditions: Microsome; how it was run: as §3
Rattus norvegicus [19] = organism: Rattus norvegicus; assay: Inhibition of gastric H+/K(+)-ATPase activity in Sprague-Dawley rat microsomal vesicles at 3 uM in presence of 1.0 mM of ATP; type: microsomes; conditions: Stomach, Microsome; how it was run: as §2
Rattus norvegicus [20] = assay: Antisecretory activity in rat pylorus ligation-induced ulcer model assessed as inhibition of total acidity of gastric juice at 20 mg/kg; type: functional, organism-based; set-up: dose 20 mg/kg; how it was run: as §1
Rattus norvegicus [21] = organism: Rattus norvegicus; assay: Inhibition of gastric H+/K(+)-ATPase activity in Sprague-Dawley rat microsomal vesicles at 3 uM in presence of 0.3 mM of ATP; type: microsomes; conditions: Stomach, Microsome; how it was run: as §2
Rattus norvegicus [22] = organism: Rattus norvegicus; assay: Inhibition of gastric H+/K(+)-ATPase activity in Sprague-Dawley rat microsomal vesicles at 30 uM in presence of 0.3 mM of ATP; type: microsomes; conditions: Stomach, Microsome; how it was run: as §2
Rattus norvegicus [23] = organism: Rattus norvegicus; assay: Inhibition of p-NPPase in Sprague-Dawley rat microsomal vesicles at 100 uM in presence of 5.0 mM of p-NPP; type: microsomes; conditions: Microsome; how it was run: as §3
Rattus norvegicus [24] = organism: Rattus norvegicus; assay: Inhibition of p-NPPase in Sprague-Dawley rat microsomal vesicles at 30 uM in presence of 3.0 mM of p-NPP; type: microsomes; conditions: Microsome; how it was run: as §3
Rattus norvegicus [25] = organism: Rattus norvegicus; assay: Inhibition of p-NPPase in Sprague-Dawley rat microsomal vesicles at 10 uM in presence of 1.0 mM of p-NPP; type: microsomes; conditions: Microsome; how it was run: as §3

inhibition (Rattus norvegicus [2]): 65%
Compound: CCOC(=O)[C@@H](NC(=O)OCc1ccccc1)C(O)/C=C/c1ccccc1 (some centres undefined)
Activity (Rattus norvegicus [1]): 0.98
Activity (Rattus norvegicus [3]): 0.93

inhibition (Rattus norvegicus [2]): 10%
Compound: CCOC(=O)[C@@H](NC(=O)OCc1ccccc1)C(O)C#C[Si](C)(C)C (some centres undefined)
Activity (Rattus norvegicus [1]): 1
Activity (Rattus norvegicus [3]): 1.01

inhibition (Rattus norvegicus [2]): 46%
Compound: O=C(N[C@H](CO)C(=O)O)OCc1ccccc1
Activity (Rattus norvegicus [1]): 0.49
Activity (Rattus norvegicus [3]): 0.36

inhibition (Rattus norvegicus [2]): 62%
Compound: COC(=O)[C@@H]1CCCN1C(=O)/C=C/c1ccccc1
Activity (Rattus norvegicus [1]): 0.59
Activity (Rattus norvegicus [3]): 0.47

inhibition (Rattus norvegicus [2]): 34%
Compound: CC(C)(C)OC(=O)N[C@@H](CO)C(=O)O
Activity (Rattus norvegicus [1]): 0.72
Activity (Rattus norvegicus [3]): 0.71

inhibition (Rattus norvegicus [2]): 88%
Compound: CC(C)(C)OC(=O)[C@@H]1CCC(=O)N1Cc1ccccc1Cl
Activity (Rattus norvegicus [1]): 0.27
Activity (Rattus norvegicus [3]): 0.17

inhibition (Rattus norvegicus [2]): 59%
Compound: O=C(N[C@@H](COCc1ccccc1)C(=O)O)OCc1ccccc1
Activity (Rattus norvegicus [1]): 0.5
Activity (Rattus norvegicus [3]): 0.48

inhibition (Rattus norvegicus [2]): 68%
Compound: Cc1ccccc1CN1C(=O)CC[C@H]1C(=O)OC(C)(C)C
Activity (Rattus norvegicus [1]): 0.62
Activity (Rattus norvegicus [3]): 0.63

Continued, compound first:

Compound: O=C(O)[C@H]1CCC(=O)N1Cc1ccccc1
Activity (Rattus norvegicus [1]): 0.51
inhibition (Rattus norvegicus [2]): 55%
Activity (Rattus norvegicus [3]): 0.46

Compound: O=C(O)[C@@H]1CCC(=O)N1Cc1cccc2ccccc12
Activity (Rattus norvegicus [1]): 0.91
inhibition (Rattus norvegicus [2]): 53%
Activity (Rattus norvegicus [3]): 0.35

Compound: COC(=O)[C@@H]1CCC(=O)N1Cc1ccc(Cl)cc1
Activity (Rattus norvegicus [1]): 1.01
inhibition (Rattus norvegicus [2]): 46%
Activity (Rattus norvegicus [3]): 0.67

Compound: O=C(O)[C@@H]1CCC(=O)N1Cc1ccccc1
Activity (Rattus norvegicus [1]): 0.93
inhibition (Rattus norvegicus [2]): 44%
Activity (Rattus norvegicus [3]): 0.86

Compound: Cc1ccccc1CN1C(=O)CC[C@H]1C(=O)O
Activity (Rattus norvegicus [1]): 0.89
inhibition (Rattus norvegicus [2]): 46%
Activity (Rattus norvegicus [3]): 0.92

Compound: COc1ccc2[nH]c([S+]([O-])Cc3ncc(C)c(OC)c3C)nc2c1 (centres undefined)
inhibition (Rattus norvegicus [4]): 34%
inhibition (Rattus norvegicus [5]): 77%
inhibition (Rattus norvegicus [6]): 71%
inhibition (Rattus norvegicus [7]): 79%
inhibition (Rattus norvegicus [8]): 48%
inhibition (Rattus norvegicus [9]): 28%
inhibition (Rattus norvegicus [10]): 90%
Activity (Rattus norvegicus [11]): Active
inhibition (Rattus norvegicus [12]): 56%
inhibition (Rattus norvegicus [13]): 60%
inhibition (Rattus norvegicus [14]): 53%
inhibition (Rattus norvegicus [15]): 51%
inhibition (Rattus norvegicus [16]): 76%
inhibition (Rattus norvegicus [17]): 28%
inhibition (Rattus norvegicus [18]): 52%
inhibition (Rattus norvegicus [19]): 38%
Activity (Rattus norvegicus [20]): Active
inhibition (Rattus norvegicus [21]): 38%
inhibition (Rattus norvegicus [22]): 75%
inhibition (Rattus norvegicus [23]): 96%
inhibition (Rattus norvegicus [24]): 78%
inhibition (Rattus norvegicus [25]): 54%

Compound: CC(C)(C)[C@H]1OC(=O)[C@@]2(C3(O)CCCCC3)CCC(=O)N12
Activity (Rattus norvegicus [1]): 0.22
inhibition (Rattus norvegicus [2]): 55%
Activity (Rattus norvegicus [3]): 0.2
